The text below walks through data of paper PMC4431436 (Oncology Reports, 2015).

The target in series [1] is purified human αvβ3 integrin (Homo sapiens, UniProt P05106+P06756). Kind of series: 3H-MK-0429 binding assay with purified receptor.
In series [2] the target is purified murine αvβ3 integrin (Mus musculus, UniProt O54890+P43406). Description: 3H-MK-0429 binding assay with purified receptor.
The target of series [3] is T1, purified rat αvβ3 integrin (Rattus norvegicus, UniProt F1LZX9+Q8R2H2).
T1 sequence (F1LZX9 31-1043): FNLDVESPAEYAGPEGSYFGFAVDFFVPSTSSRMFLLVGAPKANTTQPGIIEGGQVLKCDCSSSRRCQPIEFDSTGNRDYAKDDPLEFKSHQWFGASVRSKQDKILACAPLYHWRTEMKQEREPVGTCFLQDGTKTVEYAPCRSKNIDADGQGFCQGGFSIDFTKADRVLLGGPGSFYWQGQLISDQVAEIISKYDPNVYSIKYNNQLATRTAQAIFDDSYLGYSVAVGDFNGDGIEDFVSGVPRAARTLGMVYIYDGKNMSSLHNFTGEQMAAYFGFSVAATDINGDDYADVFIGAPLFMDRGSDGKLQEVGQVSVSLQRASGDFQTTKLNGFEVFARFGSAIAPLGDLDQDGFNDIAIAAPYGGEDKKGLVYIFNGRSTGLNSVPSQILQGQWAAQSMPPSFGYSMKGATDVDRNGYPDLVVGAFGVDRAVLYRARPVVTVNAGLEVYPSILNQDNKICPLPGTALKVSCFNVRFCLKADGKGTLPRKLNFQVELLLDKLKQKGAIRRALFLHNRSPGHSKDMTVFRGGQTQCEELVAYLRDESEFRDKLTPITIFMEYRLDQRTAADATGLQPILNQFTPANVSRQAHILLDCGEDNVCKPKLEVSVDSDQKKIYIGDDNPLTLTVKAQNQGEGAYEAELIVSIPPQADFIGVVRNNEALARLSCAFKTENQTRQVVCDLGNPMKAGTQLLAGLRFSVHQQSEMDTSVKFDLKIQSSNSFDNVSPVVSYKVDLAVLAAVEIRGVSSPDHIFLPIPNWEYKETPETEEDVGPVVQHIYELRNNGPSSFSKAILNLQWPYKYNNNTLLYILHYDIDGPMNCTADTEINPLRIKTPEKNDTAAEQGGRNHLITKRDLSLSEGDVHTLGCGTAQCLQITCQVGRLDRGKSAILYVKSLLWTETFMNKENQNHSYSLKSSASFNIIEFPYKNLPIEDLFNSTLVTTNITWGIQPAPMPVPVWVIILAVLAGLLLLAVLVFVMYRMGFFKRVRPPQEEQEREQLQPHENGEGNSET
T1 sequence (Q8R2H2 26-787): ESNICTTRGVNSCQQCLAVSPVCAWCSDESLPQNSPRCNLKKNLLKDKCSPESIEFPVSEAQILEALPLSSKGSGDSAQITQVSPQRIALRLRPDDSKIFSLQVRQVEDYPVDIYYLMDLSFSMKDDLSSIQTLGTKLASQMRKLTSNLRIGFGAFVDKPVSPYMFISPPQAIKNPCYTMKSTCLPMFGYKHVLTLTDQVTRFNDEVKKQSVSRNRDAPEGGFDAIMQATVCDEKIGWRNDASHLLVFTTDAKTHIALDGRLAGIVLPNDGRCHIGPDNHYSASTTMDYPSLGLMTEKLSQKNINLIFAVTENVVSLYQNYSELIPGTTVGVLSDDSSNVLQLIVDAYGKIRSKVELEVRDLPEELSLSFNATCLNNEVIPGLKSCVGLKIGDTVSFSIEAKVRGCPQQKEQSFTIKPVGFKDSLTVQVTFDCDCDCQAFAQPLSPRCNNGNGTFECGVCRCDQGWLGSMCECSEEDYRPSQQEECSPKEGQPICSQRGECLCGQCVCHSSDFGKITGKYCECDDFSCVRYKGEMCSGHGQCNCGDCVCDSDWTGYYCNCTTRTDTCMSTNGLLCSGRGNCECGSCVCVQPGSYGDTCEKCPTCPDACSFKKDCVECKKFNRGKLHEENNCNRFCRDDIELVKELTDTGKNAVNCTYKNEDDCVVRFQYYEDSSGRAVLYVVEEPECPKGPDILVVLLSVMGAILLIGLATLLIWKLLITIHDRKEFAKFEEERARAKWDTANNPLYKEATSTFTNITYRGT
Description: 3H-MK-0429 binding assay with purified receptor.

In a further series the target is human integrin αvβ3 (Homo sapiens, UniProt P05106+P06756). Kind of series: cell adhesion assay, HeK293-αvβ3 cells to vitronectin. Format: cell-based. In short, it runs like this: (§1)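 Stably transfected HEK293 cells overexpressing a human integrin, 25×10³ cells/well, attached for 2 h at 37°C in a humidified incubator, with or without increasing concentrations of test compound. Wells were coated with vitronectin (αvβ3, αvβ5), fibrinogen (αIIbβ3) or fibronectin (α5β1). Non-attached cells were washed off. Attached cells were quantified by colorimetric hexosaminidase activity against a per-line standard curve; mean of triplicates.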

A further series relates to human integrin αvβ5. Kind of series: cell adhesion assay, HeK293 overexpressing αvβ5 to vitronectin. Format: cell-based. The settings on record: relative to αvβ3-mediated adhesion. In a few lines: as §1
Another series has as its system human integrin αIIbβ3. Kind of series: cell adhesion assay, HeK293 overexpressing αIIbβ3 to fibrinogen. Format: cell-based. The settings on record: relative to αvβ3-mediated adhesion. In a few lines:
as §1

The test system of another series is human integrin α5β1. Description: cell adhesion assay, HeK293 overexpressing α5β1 to fibronectin. The settings on record: relative to αvβ3-mediated adhesion. Format: cell-based. In a few lines:
as §1

Series [4] in a line: body weight of mice injected with B16F10 melanoma. The conditions noted are these: 100 and 300 mg/kg, p.o., b.i.d., over the study duration. Format: in vivo, B6D2F1 hybrid female mice.
The subject of the next series is murine B16F10 melanoma. Kind of series: lung metastasis in the murine B16F10 melanoma prevention model. Format: in vivo, B6D2F1 hybrid female mice. The settings on record: for total tumor colony number on lung surface: Veh 90±5, mean ± SEM. In a few lines:
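6-week-old B6D2F1 females got 1.5×10⁵ B16F10 cells (cultured in DMEM/10% FBS) by i.v. tail vein. Necropsy ~2 weeks. Surface colonies counted across five lung regions; formalin-fixed frontal H&E sections for tumor area. Mean ± SEM; ANOVA/Tukey or t-test; Fisher's PLSD for area.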

The subject of series [5] is B16F10-luc melanoma cells. Description: bioluminescent imaging of de novo lung metastasis, B16F10-luc melanoma model. Format: in vivo, (nu/nu) female mice. In a few lines:
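8-week-old nu/nu females got 2.5×10⁵ G418-selected luciferase-expressing B16F10 cells i.v. From day 1, saline or test compound 300 mg/kg p.o. b.i.d. for two weeks; n=10/group. Imaged on days 0, 3, 8, 11 and 15 under 2.5% isoflurane after D-luciferin 90 mg/kg i.p. Total flux (photons/s) taken in head, lung and abdomen ROIs, dorsal and ventral. Then ex vivo lung imaging and surface colony counts. Mean ± SEM.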

In series [6] the test system is osteoclastic bone resorption. The conditions noted are these: read-out: IC50, inhibition of osteoclastic bone resorption; in vitro; cited from earlier work.
For series [7] the following is noted: ovariectomized rats; cited from earlier work.
The conditions of series [8]: ovariectomized monkeys; cited from earlier work.
The conditions of series [9]: cited from earlier work.
The conditions of series [10]: cited from earlier work. This is another data set of the same source.
For series [11] the following is noted: approximately; cited from earlier work.
The subject of series [12] is metastatic melanoma. The conditions noted are these: intravenously twice weekly; stage IV or unresectable stage III; cited from earlier work.
For series [13], the system named is metastatic melanoma. The settings on record: 8 mg/kg once weekly, i.v.; stage IV metastatic melanoma; cited from earlier work.
Where [14] appears, read: 300 mg/kg, p.o., b.i.d., day 11.

Entries after “also recorded” stand apart in the source; their conditions may differ. Like-named read-outs stand apart in the source and are kept apart here.

Sequence of human integrin αvβ3 (P06756 891-1048): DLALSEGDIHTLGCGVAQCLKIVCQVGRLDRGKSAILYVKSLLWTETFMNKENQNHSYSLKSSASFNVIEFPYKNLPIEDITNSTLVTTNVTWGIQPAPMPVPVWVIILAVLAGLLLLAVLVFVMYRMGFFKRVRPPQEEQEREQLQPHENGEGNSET
Sequence of human integrin αvβ3 (P05106 27-788): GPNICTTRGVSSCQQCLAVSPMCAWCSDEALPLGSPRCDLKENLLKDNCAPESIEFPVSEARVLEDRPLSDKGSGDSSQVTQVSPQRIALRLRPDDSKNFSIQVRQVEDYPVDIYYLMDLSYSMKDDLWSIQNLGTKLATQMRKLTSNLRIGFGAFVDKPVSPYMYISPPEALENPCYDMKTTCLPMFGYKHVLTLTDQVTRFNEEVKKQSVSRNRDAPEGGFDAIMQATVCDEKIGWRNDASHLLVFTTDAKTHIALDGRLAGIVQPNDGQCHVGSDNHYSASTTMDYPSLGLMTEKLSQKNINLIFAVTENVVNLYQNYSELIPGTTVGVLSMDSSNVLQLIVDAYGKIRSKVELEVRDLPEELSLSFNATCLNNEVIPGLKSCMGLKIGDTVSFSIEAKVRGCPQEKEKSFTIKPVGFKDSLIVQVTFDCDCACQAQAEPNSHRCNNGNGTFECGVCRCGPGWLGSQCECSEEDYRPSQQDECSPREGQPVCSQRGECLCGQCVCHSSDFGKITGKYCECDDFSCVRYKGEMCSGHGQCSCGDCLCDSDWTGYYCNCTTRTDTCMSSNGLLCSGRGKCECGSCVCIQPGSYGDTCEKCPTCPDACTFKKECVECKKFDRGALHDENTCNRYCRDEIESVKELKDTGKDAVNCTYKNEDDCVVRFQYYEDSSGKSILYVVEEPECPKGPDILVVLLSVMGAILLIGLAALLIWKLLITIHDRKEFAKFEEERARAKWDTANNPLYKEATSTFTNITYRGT
Sequence of human integrin αvβ3 (P06756 31-889): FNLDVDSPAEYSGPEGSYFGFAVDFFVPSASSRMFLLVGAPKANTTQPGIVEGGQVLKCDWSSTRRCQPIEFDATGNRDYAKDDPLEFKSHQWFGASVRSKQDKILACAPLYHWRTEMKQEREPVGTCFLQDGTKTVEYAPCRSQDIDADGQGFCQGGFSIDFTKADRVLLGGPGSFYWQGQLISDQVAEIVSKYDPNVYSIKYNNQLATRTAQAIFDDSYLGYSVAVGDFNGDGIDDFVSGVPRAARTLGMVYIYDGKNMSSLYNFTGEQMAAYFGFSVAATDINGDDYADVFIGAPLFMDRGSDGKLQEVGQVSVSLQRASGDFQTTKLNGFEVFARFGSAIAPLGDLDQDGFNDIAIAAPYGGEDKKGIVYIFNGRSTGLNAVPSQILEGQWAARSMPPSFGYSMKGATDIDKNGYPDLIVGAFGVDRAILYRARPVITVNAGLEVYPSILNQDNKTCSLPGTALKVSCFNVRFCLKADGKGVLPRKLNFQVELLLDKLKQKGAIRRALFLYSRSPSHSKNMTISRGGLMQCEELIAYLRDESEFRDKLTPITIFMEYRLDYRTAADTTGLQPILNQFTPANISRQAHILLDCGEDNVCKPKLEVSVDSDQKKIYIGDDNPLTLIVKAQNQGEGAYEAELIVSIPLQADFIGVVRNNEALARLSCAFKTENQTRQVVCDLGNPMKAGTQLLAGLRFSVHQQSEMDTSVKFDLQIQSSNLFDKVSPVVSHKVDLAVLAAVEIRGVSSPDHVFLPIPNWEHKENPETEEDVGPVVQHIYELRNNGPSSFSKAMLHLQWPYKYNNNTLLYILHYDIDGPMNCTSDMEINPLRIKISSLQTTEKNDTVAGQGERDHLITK
Sequence of purified murine αvβ3 integrin (P43406 31-885): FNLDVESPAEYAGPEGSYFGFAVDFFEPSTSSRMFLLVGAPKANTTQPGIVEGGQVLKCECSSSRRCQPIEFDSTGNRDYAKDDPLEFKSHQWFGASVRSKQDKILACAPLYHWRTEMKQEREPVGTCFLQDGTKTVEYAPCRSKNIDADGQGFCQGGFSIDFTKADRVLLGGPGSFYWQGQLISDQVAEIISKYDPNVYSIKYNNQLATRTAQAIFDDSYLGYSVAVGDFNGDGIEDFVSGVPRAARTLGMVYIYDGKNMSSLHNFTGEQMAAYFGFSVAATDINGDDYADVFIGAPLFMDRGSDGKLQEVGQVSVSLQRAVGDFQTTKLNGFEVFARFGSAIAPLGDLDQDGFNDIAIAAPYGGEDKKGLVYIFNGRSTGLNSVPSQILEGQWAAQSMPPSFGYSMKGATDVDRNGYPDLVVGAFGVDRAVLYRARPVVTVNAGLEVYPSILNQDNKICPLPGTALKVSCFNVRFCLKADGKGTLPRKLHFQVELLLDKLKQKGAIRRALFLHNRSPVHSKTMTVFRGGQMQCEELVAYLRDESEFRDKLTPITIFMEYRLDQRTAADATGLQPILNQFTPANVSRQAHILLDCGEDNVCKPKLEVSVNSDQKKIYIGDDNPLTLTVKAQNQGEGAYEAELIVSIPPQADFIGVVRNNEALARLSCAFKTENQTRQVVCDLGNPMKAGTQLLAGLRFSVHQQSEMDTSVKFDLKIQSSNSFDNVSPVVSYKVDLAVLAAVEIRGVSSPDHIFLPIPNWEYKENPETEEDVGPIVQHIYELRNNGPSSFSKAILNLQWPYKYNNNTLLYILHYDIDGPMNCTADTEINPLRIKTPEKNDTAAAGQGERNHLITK
Sequence of purified murine αvβ3 integrin (P43406 887-1044): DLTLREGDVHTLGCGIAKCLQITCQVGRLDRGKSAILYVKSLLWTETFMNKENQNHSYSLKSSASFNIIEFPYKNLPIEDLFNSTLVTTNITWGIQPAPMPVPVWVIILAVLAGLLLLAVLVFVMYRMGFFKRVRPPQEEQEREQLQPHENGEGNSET
Sequence of purified murine αvβ3 integrin (O54890 26-787): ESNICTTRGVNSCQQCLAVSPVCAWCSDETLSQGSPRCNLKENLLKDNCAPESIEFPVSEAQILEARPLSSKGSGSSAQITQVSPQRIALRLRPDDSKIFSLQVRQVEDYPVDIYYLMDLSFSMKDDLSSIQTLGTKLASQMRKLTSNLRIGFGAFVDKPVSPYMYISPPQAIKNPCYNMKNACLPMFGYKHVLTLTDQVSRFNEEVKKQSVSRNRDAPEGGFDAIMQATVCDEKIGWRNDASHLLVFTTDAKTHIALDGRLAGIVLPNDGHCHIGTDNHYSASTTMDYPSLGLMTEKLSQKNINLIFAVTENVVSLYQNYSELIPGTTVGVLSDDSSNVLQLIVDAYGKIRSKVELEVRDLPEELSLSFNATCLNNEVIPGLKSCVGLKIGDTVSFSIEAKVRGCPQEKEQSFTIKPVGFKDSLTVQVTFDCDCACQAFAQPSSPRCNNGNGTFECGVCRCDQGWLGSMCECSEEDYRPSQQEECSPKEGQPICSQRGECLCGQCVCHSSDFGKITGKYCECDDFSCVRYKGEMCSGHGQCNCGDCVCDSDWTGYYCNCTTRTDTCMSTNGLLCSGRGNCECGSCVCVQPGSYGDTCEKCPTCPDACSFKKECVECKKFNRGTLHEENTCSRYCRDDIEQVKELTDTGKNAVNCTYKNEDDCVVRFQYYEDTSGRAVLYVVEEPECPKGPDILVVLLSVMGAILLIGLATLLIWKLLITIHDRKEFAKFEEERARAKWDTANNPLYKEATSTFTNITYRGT
Sequence of purified human αvβ3 integrin (P05106 27-788): as the sequence (P05106 27-788) above
Sequence of purified human αvβ3 integrin (P06756 31-889): as the sequence (P06756 31-889) above
Sequence of purified human αvβ3 integrin (P06756 891-1048): as the sequence (P06756 891-1048) above

Turning to `COc1ccc([C@H](CC(=O)O)N2CCN(CCCc3ccc4c(n3)NCCC4)C2=O)cn1` [MK-0429, 3(S)-(6-methoxypyridin-3-yl)-3-[2-oxo-3-[3-(5,6,7,8-tetrahydro-[1,8]-naphthyridin-2-yl)propyl]imidazolidin-1-yl] propionic acid], the Kd was found to be 0.33 ± 0.04 nM in series [1], 0.56 ± 0.07 nM in series [2] and 1.23 ± 0.11 nM in [3]. The IC50 at human integrin αvβ3 is 0.58 ± 0.3 nM; in series [6], 12.2 ± 4.5 nM. Also, the “fold less potent in blocking adhesion of HeK293-αvβ5 to vitronectin” value with human integrin αvβ5 is on record as ~ 100 fold. In addition, the “fold less active in blocking adhesion mediated by αIIbβ3 to fibrinogen” value in the series with human integrin αIIbβ3 was > 1,000 fold. Further, in the series with human integrin α5β1, the “fold less active in blocking adhesion mediated by α5β1 to fibronectin” value was > 1,000 fold. In addition, in series [4], the “effect on body weight” value is “no significant weight loss”. In addition, the “reduction of tumor colony number vs vehicle” value was 64% in the series on murine B16F10 melanoma (100 mg/kg, p.o., b.i.d.) and 57% with murine B16F10 melanoma (300 mg/kg, p.o., b.i.d.). For the same molecule, the “total tumor colony number on lung surface” value in the series on murine B16F10 melanoma (100 mg/kg, p.o., b.i.d.) amounted to 33±6; with murine B16F10 melanoma (300 mg/kg, p.o., b.i.d.), 39±9. In the series with murine B16F10 melanoma (300 mg/kg, b.i.d., Veh 11.1±0.4, n=5/group), the “total tumor area in lung sections (H&E)” value turned out to be 5.0±0.7 mm^2. Besides, in the series with murine B16F10 melanoma (100 and 300 mg/kg, p.o., b.i.d., five lung regions), the “reduction of melanoma colonies in all lung regions” value is 53–68%. The “reduction of visible metastatic colonies counted on the ex vivo lung surface” value in [5] (300 mg/kg twice daily for two weeks, p<0.05 vs. Veh) came to 32%. In addition, the “decrease of metastasis in the lungs, ex vivo bioluminescence, vs vehicle” value in series [5] (300 mg/kg, p.o., b.i.d.) was ~ 40%. The “ex vivo lung tumor burden (bioluminescence)” value in series [5] (300 mg/kg, p.o., b.i.d., Veh 118.1±27.1, not statistically significant) is 69.9±5.9 ×10^5 photons/sec. For the same molecule, the “reduction of melanoma burden in the ventral lung (bioluminescence) vs vehicle” value in series [5] (300 mg/kg, p.o., b.i.d., day 8) is reported as 38%; in series [5] (setting [14]) it was 37%. In addition, the “reduction of tumor metastases in the dorsal lung (bioluminescence) vs vehicle” value in series [5] (300 mg/kg, p.o., b.i.d., day 8) is listed as 15%; in series [5] (setting [14]), 54%; in [5] (300 mg/kg, p.o., b.i.d., day 15, p=0.0561 vs. Veh) it was 38%. The bone mass entry in series [7] and in series [8] was “increases bone mass” in each case. Also, the bone turnover entry in series [7] and in [8] was “significantly reduces bone turnover” in each case. In [9] (100 or 400 mg once daily, or 200 mg twice daily for 12 months), the “bone mineral density at the spine and hip compared to placebo” value is on record as “significant increase”. Moreover, the tolerability result in series [9] (postmenopausal women with osteoporosis) is “well tolerated and without serious adverse events”; in series [10] (up to 1,600 mg twice daily for four weeks), “well tolerated at this high dose; also recorded: well tolerated and without serious adverse events”. In addition, in [10] (200 and 1,600 mg orally, twice daily for four weeks), the “bone resorption marker urinary N-telopeptide” value was “significantly decreased”.
As for Cilengitide [reference compound], the half-life in series [11] was 2 to 4 h. Moreover, the “clinical efficacy as single-agent therapy for advanced melanoma” value with metastatic melanoma [12] is given as “minimal clinical efficacy”.
For the molecule `O=P1(N(CCCl)CCCl)NCCCO1` (stereo not drawn) [Cyclophosphamide, cyclophosphamide, reference compound], the “reduction of tumor colony number vs vehicle” value in the series on murine B16F10 melanoma (300 mg/kg, i.p., q.d.) is reported as 99%.

B1: etaracizumab: monoclonal antibody against αvβ3 (antibody, chains of the INN, looked up, V domains shown)
VH: QVQLVESGGGVVQPGRSLRLSCAASGFTFSSYDMSWVRQAPGKGLEWVAKVSSGGGSTYYLDTVQGRFTISRDNSKNTLYLQMNSLRAEDTAVYYCARHLHGSFASWGQGTTVTVSS
VL: EIVLTQSPATLSLSPGERATLSCQASQSISNFLHWYQQRPGQAPRLLIRYRSQSISGIPARFSGSGSGTDFTLTISSLEPEDFAVYYCQQSGSWPLTFGGGTKVEIK
Regarding B1, in series [11], the half-life entry was “a few days”. Also, the “median survival rate, alone vs in combination with dacarbazine” value in the series with metastatic melanoma [13] is “not different”.
